Reference: ChEMBL document CHEMBL4152257, “Discovery of novel β-carboline/acylhydrazone hybrids as potent antitumor agents and overcome drug resistance” (Eur J Med Chem, 2018)
The source made the active and inactive calls. The calls are words filed in the database; no cut-off is given here.

Columns and labels:
A549/TR = experiment: Antiproliferative activity against human A549/TR cells after 48 to 72 hrs by MTT assay; assay type: functional, cell-based
Method in brief: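 Cells in log phase seeded and allowed to adhere, then exposed to graded compound concentrations for 48 h or 72 h; MTT added for a further 2-3 h, formazan dissolved in DMSO. IC50 taken from dose-response curves; mean ± SD of at least three independent experiments.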

MCF7 [1] = experiment: Induction of apoptosis in human MCF7 cells assessed as late apoptotic cells at 100 uM after 48 hrs by annexin V-FITC/PI dual staining based flow cytometry (reference value: 11.1%); assay type: functional
NCI/ADR-RES [2] = experiment: Induction of apoptosis in human MCF7/ADR cells assessed as early apoptotic cells at 100 uM after 48 hrs by annexin V-FITC/PI dual staining based flow cytometry (reference value: 2.72%); assay type: functional
MCF7 [3] = experiment: Cell cycle arrest in human MCF7 cells assessed as accumulation at sub-G1 phase after 18 hrs by propidium iodide staining based flow cytometry; assay type: functional
NCI/ADR-RES [4] = experiment: Induction of apoptosis in human MCF7/ADR cells assessed as necrotic cells at 10 uM after 48 hrs by annexin V-FITC/PI dual staining based flow cytometry (reference value: 2.43%); assay type: functional

- IC50 (A549/TR): 3.13 µM
Compound: N#Cc1ccc(COc2cccc(/C=N/NC(=O)c3cc4c(cn3)[nH]c3ccccc34)c2)cc1
- Activity (MCF7 [1]): 38.9%
- Activity (NCI/ADR-RES [2]): 7.11%
- Activity (MCF7 [3]): Active
- Activity (NCI/ADR-RES [4]): 6.4%
